Source: ChEMBL document CHEMBL1145247, “4-Alkyl and 4,4'-dialkyl 1,2-bis(4-chlorophenyl)pyrazolidine-3,5-dione derivatives as new inhibitors of bacterial cell wall biosynthesis” (Bioorg Med Chem Lett, 2005)
≈ marks a conversion by molar mass, not a printed value.

Key:
[1] = Minimum inhibitory concentration against cell wall biosynthesis of methicillin-susceptible Coagulase negative staphylococcus GC 646 (MSCNS); type: functional
How it was run: (§1)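 Broth microdilution per NCCLS M7-A3. Mueller–Hinton broth for staphylococci and enterococci, 2-fold serial dilutions of agent. Final inoculum 1–5 × 10^5 CFU/mL.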

Staphylococcus aureus [2] = assay: Minimum inhibitory concentration against cell wall biosynthesis of methicillin resistant Staphylococcus aureus GC 1131; type: functional
How it was run: (§2)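 Broth microdilution per NCCLS M7-A3 in Mueller–Hinton broth, aerobic. Agents tested as 2-fold serial dilutions, with a final inoculum of 1–5 × 10^5 CFU/mL. Plates incubated 18–22 h at 35 °C in ambient air. MIC read as the endpoint.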

Enterococcus faecalis [3] = assay: Minimum inhibitory concentration against cell wall biosynthesis of vancomycin susceptible (ATCC) Enterococcus faecalis GC 4555; type: functional; how it was run: as §1
[4] = target: T1, UDP-N-acetylenolpyruvoylglucosamine reductase (Escherichia coli K-12, UniProt P08373); assay: Inhibitory concentration against MurB enzyme in Escherichia coli
T1 sequence (P08373 whole entry): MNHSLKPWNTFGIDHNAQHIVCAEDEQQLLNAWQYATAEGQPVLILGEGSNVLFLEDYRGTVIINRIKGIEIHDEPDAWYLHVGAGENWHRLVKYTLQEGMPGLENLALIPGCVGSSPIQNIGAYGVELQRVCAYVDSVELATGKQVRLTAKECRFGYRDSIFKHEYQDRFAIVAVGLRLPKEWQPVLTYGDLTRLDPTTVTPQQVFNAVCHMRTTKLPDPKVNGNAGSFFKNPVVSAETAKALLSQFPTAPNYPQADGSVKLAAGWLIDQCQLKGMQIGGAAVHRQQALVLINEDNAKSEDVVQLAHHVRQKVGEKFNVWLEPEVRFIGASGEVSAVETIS
How it was run: (§3)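 Enzyme (20 nM) preincubated 20 min with inhibitor, then substrates added to final 50 µM EP-UNAG and 100 µM NADPH. Activity followed spectrophotometrically. At least six inhibitor concentrations between 1.5 and 50 µM per compound. IC50 from sigmoid Hill curve fit (0–100).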

Streptococcus pneumoniae [5] = assay: Minimum inhibitory concentration against cell wall biosynthesis of penicillin resistant Streptococcus pneumoniae GC 1894 (PRSP); type: functional
How it was run: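 Broth microdilution per NCCLS M7-A3, using Mueller–Hinton broth supplemented with 5% sheep blood. Agents tested as 2-fold serial dilutions, with a final inoculum of 1–5 × 10^5 CFU/mL.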

[6] = target: T2, UDP-N-acetylenolpyruvoylglucosamine reductase (Staphylococcus aureus, UniProt P61431); assay: Inhibitory concentration against MurB enzyme in Staphylococcus aureus; how it was run: as §3
T2 sequence (P61431 whole entry): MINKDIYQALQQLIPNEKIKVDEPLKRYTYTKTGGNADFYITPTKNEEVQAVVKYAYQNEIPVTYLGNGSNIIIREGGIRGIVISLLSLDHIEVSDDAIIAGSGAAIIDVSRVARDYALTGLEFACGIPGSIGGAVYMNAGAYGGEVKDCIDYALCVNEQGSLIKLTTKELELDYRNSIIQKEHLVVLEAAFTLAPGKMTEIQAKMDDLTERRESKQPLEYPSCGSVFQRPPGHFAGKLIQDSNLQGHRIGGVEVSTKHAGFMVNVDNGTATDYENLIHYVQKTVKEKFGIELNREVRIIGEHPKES

Enterococcus faecalis [7] = assay: Minimum inhibitory concentration against cell wall biosynthesis of vancomycin resistant Enterococcus faecalis GC 2242 (VRE); type: functional; how it was run: as §2
Staphylococcus aureus [8] = assay: Minimum inhibitory concentration against cell wall biosynthesis of methicillin susceptible Staphylococcus aureus GC 4543; type: functional; how it was run: as §2
[9] = target: UDP-N-acetylglucosamine 1-carboxyvinyltransferase (Escherichia coli K-12, UniProt P0A749); assay: Inhibitory concentration against MurA enzyme in Escherichia coli
How it was run: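 Enzyme preincubated with inhibitor 10 min at 37 °C before substrates were added. Reaction ran 30 min at 37 °C and was stopped with malachite green reagent (0.03% malachite green, 1.4% ammonium molybdate, 1.3 N HCl) for phosphate read-out.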

Escherichia coli [10] = assay: Minimum inhibitory concentration against cell wall biosynthesis of Escherichia coli GC 4559; type: functional; how it was run: as §1
Streptococcus pneumoniae [11] = assay: Minimum inhibitory concentration against cell wall biosynthesis of penicillin resistant Streptococcus pneumoniae GC 1894 (PRSP) in the presence of 4% bovine serum albumin; type: functional
Escherichia coli [12] = assay: Minimum inhibitory concentration against cell wall biosynthesis of Escherichia coli GC 4560; type: functional
Escherichia coli [13] = assay: Minimal inhibitory concentration against Escherichia coli GC 4560 was determined; type: functional; how it was run: as §1
Staphylococcus aureus [14] = assay: Minimal inhibitory concentration against methicillin resistant Staphylococcus aureus was determined; Range = 25-50 uM; type: functional; how it was run: as §2
Enterococcus faecalis [15] = assay: Minimal inhibitory concentration against vancomycin susceptible Enterococcus faecalis was determined; Range = 25-50 uM; type: functional; how it was run: as §2
Staphylococcus aureus [16] = assay: Minimal inhibitory concentration against methicillin susceptible Staphylococcus aureus was determined; Range = 25-50 uM; type: functional; how it was run: as §2
Enterococcus faecalis [17] = assay: Minimal inhibitory concentration against vancomycin resistant Enterococcus faecalis was determined; Range = 25-50 uM; type: functional; how it was run: as §2

UDP-N-acetylglucosamine 1-carboxyvinyltransferase, sequence (P0A749 whole entry): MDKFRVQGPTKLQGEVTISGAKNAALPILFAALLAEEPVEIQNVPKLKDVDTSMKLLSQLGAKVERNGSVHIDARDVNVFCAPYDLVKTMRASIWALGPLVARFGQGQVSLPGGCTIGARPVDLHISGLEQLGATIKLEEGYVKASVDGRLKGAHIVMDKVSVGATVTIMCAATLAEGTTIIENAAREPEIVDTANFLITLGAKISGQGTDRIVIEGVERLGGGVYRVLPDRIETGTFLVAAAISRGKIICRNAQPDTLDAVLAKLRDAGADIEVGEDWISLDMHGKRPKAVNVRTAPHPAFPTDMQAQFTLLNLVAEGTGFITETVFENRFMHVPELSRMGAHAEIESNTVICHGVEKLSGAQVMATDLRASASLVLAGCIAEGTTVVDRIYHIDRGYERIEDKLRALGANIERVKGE

| Compound | MIC [1] [µM] | MIC (Staphylococcus aureus [2]) [µM] | MIC (Enterococcus faecalis [3]) [µM] | IC50 [4] [µM] | MIC (Streptococcus pneumoniae [5]) [µM] | IC50 [6] [µM] | MIC (Enterococcus faecalis [7]) [µM] | MIC (Staphylococcus aureus [8]) [µM] | IC50 [9] [µM] | MIC (Escherichia coli [10]) [µM] | MIC (Streptococcus pneumoniae [11]) [µM] | MIC (Escherichia coli [12]) [µM] | MIC (Escherichia coli [13]) [µM] | MIC (Staphylococcus aureus [14]) [µM] | MIC (Enterococcus faecalis [15]) [µM] | MIC (Staphylococcus aureus [16]) [µM] | MIC (Enterococcus faecalis [17]) [µM] |
| --- | --- | --- | --- | --- | --- | --- | --- | --- | --- | --- | --- | --- | --- | --- | --- | --- | --- |
| O=C1N(c2ccc(Cl)cc2)N(c2ccc(Cl)cc2)C(=O)C1(CCCCCCc1ccccc1)CCCCCCc1ccccc1 | > 200 | > 200 | > 200 | 7.2 | 100 (≈ 64.2 µg/mL) | 8.2 | 200 (≈ 128 µg/mL) | 200 (≈ 128 µg/mL) | 9.9 | > 200 | > 200 | > 200 | – | – | – | – | – |
| O=C1C(Cc2ccc(Cl)cc2Cl)C(=O)N(c2ccc(Cl)cc2)N1c1ccc(Cl)cc1 | 50 (≈ 24 µg/mL) | 50 (≈ 24 µg/mL) | 100 (≈ 48 µg/mL) | 11 | 12.5 (≈ 6 µg/mL) | 29 | 50 (≈ 24 µg/mL) | 50 (≈ 24 µg/mL) | > 50 | > 200 | > 200 | 100 (≈ 48 µg/mL) | – | – | – | – | – |
| O=C(CC1C(=O)N(c2ccc(Cl)cc2)N(c2ccc(Cl)cc2)C1=O)c1ccc(F)cc1 | > 200 | 25 (≈ 11.4 µg/mL) | 50 (≈ 22.9 µg/mL) | 5.4 | 25 (≈ 11.4 µg/mL) | 5.2 | 50 (≈ 22.9 µg/mL) | 25 (≈ 11.4 µg/mL) | 8.4 | > 200 | > 200 | 200 (≈ 91.5 µg/mL) | – | – | – | – | – |
| O=C(CCC1C(=O)N(c2ccc(Cl)cc2)N(c2ccc(Cl)cc2)C1=O)c1ccc(F)cc1 | 200 (≈ 94.3 µg/mL) | 100 (≈ 47.1 µg/mL) | 100 (≈ 47.1 µg/mL) | 13 | 50 (≈ 23.6 µg/mL) | 18 | 100 (≈ 47.1 µg/mL) | 100 (≈ 47.1 µg/mL) | 46.9 | > 200 | > 200 | 200 (≈ 94.3 µg/mL) | – | – | – | – | – |
| N#Cc1ccccc1-c1ccc(CC2C(=O)N(c3ccc(Cl)cc3)N(c3ccc(Cl)cc3)C2=O)cc1 | 6.25 (≈ 3.2 µg/mL) | – | 25 (≈ 12.8 µg/mL) | 11 | – | 12 | – | 6.25 (≈ 3.2 µg/mL) | > 50 | > 200 | – | 25 (≈ 12.8 µg/mL) | 25 (≈ 12.8 µg/mL) | – | – | – | – |
| O=C1C(CCOCc2ccccc2)C(=O)N(c2ccc(Cl)cc2)N1c1ccc(Cl)cc1 | 200 (≈ 91.1 µg/mL) | 100 (≈ 45.5 µg/mL) | 200 (≈ 91.1 µg/mL) | 11 | 25 (≈ 11.4 µg/mL) | 11 | 100 (≈ 45.5 µg/mL) | 200 (≈ 91.1 µg/mL) | 33.4 | > 200 | > 200 | 200 (≈ 91.1 µg/mL) | – | – | – | – | – |
| O=C(CC1(CC(=O)c2ccc(F)cc2F)C(=O)N(c2ccc(Cl)cc2)N(c2ccc(Cl)cc2)C1=O)c1ccc(F)cc1F | 25 (≈ 15.7 µg/mL) | 12.5 (≈ 7.87 µg/mL) | 12.5 (≈ 7.87 µg/mL) | 5.8 | 3.12 (≈ 1.96 µg/mL) | 5.2 | 12.5 (≈ 7.87 µg/mL) | 12.5 (≈ 7.87 µg/mL) | 9.6 | > 200 | > 200 | 100 (≈ 62.9 µg/mL) | – | – | – | – | – |
| CCN(CCC1C(=O)N(c2ccc(Cl)cc2)N(c2ccc(Cl)cc2)C1=O)Cc1ccccc1 | > 200 | 200 (≈ 96.5 µg/mL) | > 200 | > 50 | 100 (≈ 48.2 µg/mL) | > 50 | 200 (≈ 96.5 µg/mL) | > 200 | > 50 | > 200 | > 200 | > 200 | – | – | – | – | – |
| O=C(CCCC1C(=O)N(c2ccc(Cl)cc2)N(c2ccc(Cl)cc2)C1=O)c1ccc(F)cc1 | 100 (≈ 48.5 µg/mL) | 50 (≈ 24.3 µg/mL) | 50 (≈ 24.3 µg/mL) | 10 | 12.5 (≈ 6.07 µg/mL) | 11 | 50 (≈ 24.3 µg/mL) | 50 (≈ 24.3 µg/mL) | 32.4 | > 200 | > 200 | 200 (≈ 97.1 µg/mL) | – | – | – | – | – |
| O=C1N(c2ccc(Cl)cc2)N(c2ccc(Cl)cc2)C(=O)C1(CCOCc1ccccc1)CCOCc1ccccc1 | 200 (≈ 118 µg/mL) | 100 (≈ 59 µg/mL) | 25 (≈ 14.7 µg/mL) | 7.2 | 12.5 (≈ 7.37 µg/mL) | 7.5 | 50 (≈ 29.5 µg/mL) | 100 (≈ 59 µg/mL) | 20.1 | > 200 | > 200 | 200 (≈ 118 µg/mL) | – | – | – | – | – |
| O=C1C(CCCCc2ccccc2)C(=O)N(c2ccc(Cl)cc2)N1c1ccc(Cl)cc1 | 200 (≈ 90.7 µg/mL) | 200 (≈ 90.7 µg/mL) | 200 (≈ 90.7 µg/mL) | 5.6 | 25 (≈ 11.3 µg/mL) | 6.8 | 100 (≈ 45.3 µg/mL) | 200 (≈ 90.7 µg/mL) | 23.8 | > 200 | > 200 | > 200 | – | – | – | – | – |
| O=C1C(CCCCCc2ccccc2)C(=O)N(c2ccc(Cl)cc2)N1c1ccc(Cl)cc1 | > 200 | 200 (≈ 93.5 µg/mL) | 100 (≈ 46.7 µg/mL) | 10 | 25 (≈ 11.7 µg/mL) | 32 | 200 (≈ 93.5 µg/mL) | 100 (≈ 46.7 µg/mL) | 42.3 | > 200 | > 200 | > 200 | – | – | – | – | – |
| O=C1C(CCCCCCc2ccccc2)C(=O)N(c2ccc(Cl)cc2)N1c1ccc(Cl)cc1 | 100 (≈ 48.1 µg/mL) | 25 (≈ 12 µg/mL) | 50 (≈ 24.1 µg/mL) | 8.9 | 6.25 (≈ 3.01 µg/mL) | 12 | 50 (≈ 24.1 µg/mL) | 25 (≈ 12 µg/mL) | 34.9 | > 200 | > 200 | 200 (≈ 96.3 µg/mL) | – | 50 (≈ 24.1 µg/mL) | 50 (≈ 24.1 µg/mL) | 50 (≈ 24.1 µg/mL) | 50 (≈ 24.1 µg/mL) |
